Bioassay records as filed in PubChem.
CYP2C9 activ – increases human cytochrome P450 2C9 activity; P11712; recombinant CYP2C9, luciferin-H conversion, luminescence; active compounds read high; factor 1 = untreated enzyme, 0 = blocked; activation factor at 5 µM; actives 1.4% (n = 96,000); AID 1024;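 active = activation factor of 2 or more for CYP2C9 at a 5 µM dose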;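 note: 0 = sulfaphenazole-blocked wells and 1 = vehicle-only wells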
Target sequence (P11712 whole entry, looked up): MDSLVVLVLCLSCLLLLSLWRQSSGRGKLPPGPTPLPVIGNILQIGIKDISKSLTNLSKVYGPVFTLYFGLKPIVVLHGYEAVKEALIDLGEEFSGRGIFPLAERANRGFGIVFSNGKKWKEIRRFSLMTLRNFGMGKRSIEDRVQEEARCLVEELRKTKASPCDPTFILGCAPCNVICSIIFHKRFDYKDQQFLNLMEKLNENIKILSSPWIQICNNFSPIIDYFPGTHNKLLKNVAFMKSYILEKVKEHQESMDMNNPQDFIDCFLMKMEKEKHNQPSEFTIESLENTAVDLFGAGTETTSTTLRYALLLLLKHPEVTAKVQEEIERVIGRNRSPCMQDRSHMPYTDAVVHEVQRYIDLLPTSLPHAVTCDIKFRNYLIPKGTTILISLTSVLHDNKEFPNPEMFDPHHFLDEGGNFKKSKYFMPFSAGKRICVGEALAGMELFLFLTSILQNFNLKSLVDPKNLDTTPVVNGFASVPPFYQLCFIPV
Cav32 inh – inhibitors of human Cav3.2 T-type calcium channel; O95180; Cav3.2-expressing cells, Fluo-4 calcium fluorescence FDSS; active compounds read low; B-score at 10 µM; actives 4% (n = 100,000);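 active = single-dose well whose peak fluorescence ratio is a statistical outlier from its plate by either plate-standardised score or position-corrected B-score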
CYP2C19 act – increases human CYP2C19 enzyme activity; P33261; recombinant CYP2C19, luciferin-H EGE luminescence; active compounds read high; 0 = fully inhibited enzyme, 1 = untreated enzyme; activation factor at 5 µM; 96,000 tested, under 10 active;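 active = activation factor of at least 2 at 5 µM in the primary screen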;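 note: 0 = wells with 2.5 mM tranylcypromine and 1 = vehicle-only wells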
CYP2C19 inhib – blocks human cytochrome P450 2C19; actives 21% (n = 96,000); AID 778; CYP2C19 Supersomes, luciferin-H EGE luminescence, 30 min; inhibition, % at 5 µM;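 active = CYP2C19 inhibition above a set limit at 5 µM in the primary screen, cut at about 50% in these data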;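 note: plate controls were negative control wells for no effect and 2.5 mM tranylcypromine positive control for full effect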
Rev-RRE block – HIV Rev-RRE protein-RNA interaction inhibition | P05866 | Rev peptide-RRE RNA binding, FRET | inhibition, % at 8 µM | actives 0.79% (n = 97,000) | AID 704;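 active = inhibition above the screen-wide mean plus 3 SD, cut at about 35% in these data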;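 note: 0% = median DMSO wells and 100% = median Neomycin B control wells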
Target sequence (P05866 whole entry, looked up): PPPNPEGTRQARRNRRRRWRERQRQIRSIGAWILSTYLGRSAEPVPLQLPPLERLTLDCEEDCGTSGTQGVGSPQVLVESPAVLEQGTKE
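Test system – labelled RRE RNA duplex and labelled Rev peptide · Reagent – labelled Rev peptide · Doses – one concentration, 8 µM nominal · Incubation – 5 + 15 min at 25 °C · Signal – FRET fluorescence readout · Read-out basis – % inhibition of FRET ratio versus controls · Control set – DMSO wells as 0% and neomycin B wells as 100% inhibition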
CYP2C9 inhib – blocks human cytochrome P450 2C9; P11712; CYP2C9 Supersomes, luciferin-H conversion, luminescence; inhibition, % at 5 µM; actives 20% (n = 96,000);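 active = blocking of liver enzyme CYP2C9 beyond about 50% at 5 µM, limit read from the data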
* marks the source's active call; other numbers are inactive results; x = no result given; ! = not active in a repeat. This is a sample that favours compounds with a hit; in the whole collection about 27% have one here.

SMILES	CYP2C9 activ	Cav32 inh	CYP2C19 act	CYP2C19 inhib	Rev-RRE block	CYP2C9 inhib
CCC(C)C(NC(=O)C1CCC(C)CC1)C(=O)NC(C(=O)OC)C(C)C (stereo not given)	0.9	x	1	2	-3	8
COc1ccc(/C=N/NC(=O)CC(=O)NCc2cccnc2)cc1	0.8	0.19	1.1	-8	0	19
CC(C)OC(=O)C(C)Oc1ccc(C(=O)NCCc2ccccc2)cc1 (stereo not given)	0.8	-0.87	0.8	15	8	18
C/C=C/C=C/C(=O)[C@@H]1[C@@H]([C@]2(C)OC(=O)C(C)=C2O)[C@H]2/C(=C(O)/C=C/C=C/C)C(=O)[C@]1(C)C(=O)C2(C)O (stereo not given in full)	x	1.8	x	x	x	x
Cc1ccc2c(c1)c1c(n2CC(O)CNC(CO)(CO)CO)CCCC1 (stereo not given)	0.9	0.54	0.8	24	5	15
CC(=O)c1cc(-c2ccccc2)n(CCC(=O)NCc2cccs2)c1C	0.5	0.0007	0.3	73*	9	54*
O=C(Nc1nnc(C2CC2)o1)c1ccc(S(=O)(=O)N2CCCc3ccccc32)cc1	0.1	x	0.9	6	x	95*
C=CCNC1=C(Cl)C(=O)N(c2cccc(Cl)c2Cl)C1=O	0.5	-0.85	0.1	90*	8	47
COc1ccc(C2=NOC(C)(c3nnc(Cc4ccccc4)o3)C2)cc1 (stereo not given)	x	0.26	x	x	x	x
COc1cc(OC)c(C#N)c(S(=O)(=O)Cc2ccccc2)c1	1.4	1.7	0	96*	9	-44
Cn1c(SCC(=O)NCc2cccs2)nnc1-c1ccncc1	1	0.28	0.9	13	2	5
COC(=O)COc1ccc(S(=O)(=O)Nc2ccc(C(N)=O)cc2)cc1	0.9	-1.2	1.1	-9	9	10
CCC(C)(NC(=O)c1cccc(N2C(=O)CSC2c2ccccc2)c1)C(=O)Nc1ccccc1C (stereo not given)	0.8	-5.1*	0.5	48	-1	25
COc1ccc(N=C2C(=O)Nc3c(C)cccc32)cc1	0.9	0.068	1	-2	1	5
O=C(CNS(=O)(=O)c1ccccc1)NCc1ccccn1	1	1.3	1	-3	13	4
CC1(C)CC(=O)C2=C(C1)OC(/N=C/N1CCOCC1)=C(C#N)C2c1ccccc1 (stereo not given)	0.3	1.2	0.7	31	4	65*
CCOc1cc(NC2CS(=O)(=O)CC2O)c(OCC)cc1NC(=O)c1ccccc1 (stereo not given)	0.9	0.84	1	0	-6	9
CCOC(=O)C(C(=O)NCc1cccc(OC)c1)c1ncc(C(F)(F)F)cc1Cl (stereo not given)	0.9	-0.029	0.8	19	1	10
CCc1c(C(=O)c2ccc(Cl)cc2)oc2c(C)c3oc(=O)cc(C)c3cc12	0.7	0.066	0.9	13	8	34
COc1cccc(-c2nc(CS(=O)CC(=O)NCc3ccc4c(c3)OCO4)c(C)o2)c1 (stereo not given)	0.2	-5*	0.2	77*	-1	76*
CC1(C)NC(=O)N(CCOc2cccc(Cl)c2Cl)C1=O	0.7	1.3	0.1	87*	-3	32
CCCCn1c(N)c(N(CCC(C)C)C(=O)CSc2nnc(C)s2)c(=O)[nH]c1=O	1	-0.11	0.8	16	3	4
CCC(C(=O)NCc1ccco1)N(Cc1cccs1)C(=O)CNS(=O)(=O)c1ccccc1 (stereo not given)	0.8	-0.037	0.6	44	10	22
CCc1ccc(/C=N/NC(=O)c2cc(C3CC3)nc3ccccc23)s1	0.2	-1.1	0.8	25	1	81*
CSc1cccc(NC(=O)COc2ccccc2)c1	1.1	-3.2	0.5	45	1	-14
SMILES	CYP2C9 activ	Cav32 inh	CYP2C19 act	CYP2C19 inhib	Rev-RRE block	CYP2C9 inhib
CC(CN1CCCCC1)OC(=O)C1c2ccccc2Oc2ccccc21 (stereo not given)	1.2	-0.38	0.3	72*	-2	-17
CC1CN(C(=O)Cc2ccc(-c3ccccc3)cc2)CC(C)O1 (stereo not given)	0.4	0.92	0.4	58*	7	57*
CCc1nnc(SCC(=O)NC2CCCC2)nc1CC	0.7	0.78	0.9	13	2	26
Cn1ccnc1C(O)c1cc(C(C)(C)C)c(O)c(C(C)(C)C)c1 (stereo not given)	0.2	0.65	0.8	24	4	76*
COCCCNC(=O)CCn1c(=O)c2ccccc2n(CC(=O)Nc2c(C)cccc2C)c1=O	0.8	0.67	1	-2	5	17
O=C(CN1C(=O)c2ccccc2C1=O)Nc1ccc(N2CCOCC2)cc1	1	-0.32	1.2	-18	3	-3
CC(=C1C2C=CC1C1C(=O)NC(=O)C21)c1ccccc1 (stereo not given)	1.2	0.3	0.2	79*	1	-18
CCCCC(=O)NCCc1ccc(OC)cc1	0.7	0.2	0.4	57*	12	26
O=S(=O)(NC1CCCCC1)c1cccc(-c2nnc(-c3ccccc3)o2)c1	0.2	-1.2	0.7	29	9	84*
O=C(O)CCC(=O)Nc1ccc(OCC(=O)O)cc1	1.3	-0.57	1.2	-19	0	-27
Cc1ccc(-c2nnc(N(C)C(=O)c3ccccn3)s2)cn1	0.9	0.69	1	2	-1	6
O=C(CSc1n[nH]c(-c2ccncc2)n1)NC1CCS(=O)(=O)C1 (stereo not given)	0.3	0.36	0.9	13	6	72*
Nc1cc(N)nc(SCc2cc(=O)oc3cc4c(cc23)CCC4)n1	1.3	-2	0.5	50*	3	-27
CCOC(=O)c1ccccc1NC(=O)CC1SC(=NC)N(C)C1=O (stereo not given)	1.1	-0.83	0.8	17	x	-13
N#CC1C(C#N)N2CCCN2C1c1ccc(Cl)cc1 (stereo not given)	x	0.11	x	x	8	x
C/C=C/COC(=O)c1[nH]c2c(c1C)C(=O)CC(c1ccc(N(C)C)cc1)C2 (stereo not given)	0.4	-2.6	0.8	18	x	65*
CCCn1nc([N+](=O)[O-])c(C(C#N)c2nc3ccccc3s2)c(Cl)c1=O (stereo not given)	0	-4.4*	1	5	-3	99*
O=c1c2ccccc2nc(SCc2nc3ccccc3s2)n1Cc1ccco1	0.5	-1.7	0.8	16	0	55*
COc1ccc(C2SCC(C(=O)NCc3ccc(F)cc3)N2C(C)=O)cc1 (stereo not given)	0.8	1.2	0.7	29	2	19
COc1ccc(-c2noc(CCC(=O)NCc3cccnc3)n2)cc1	0.3	0.11	0.5	50*	x	74*
Cc1nnc(-c2cnn(-c3ccccc3)c2N)n1Cc1ccncc1	0.8	-0.36	0.6	38	2	18
COc1cc2c(cc1OC)C1(Nc3c-2c(C)nn3-c2ccccc2)C(=O)Nc2ccccc21 (stereo not given)	0.3	x	0.9	11	4	66*
CCc1ccc(N(C(=O)Cc2cccs2)C(C(=O)NC2CCCCC2)c2cn(C)nc2C)cc1 (stereo not given)	0.6	-1.2	0.3	73*	3	40
O=C1CC(c2ccc(F)cc2)Cc2nc(N3CCc4ccccc43)ncc21 (stereo not given)	1.1	x	1.2	-18	x	-6
CC(NC(=O)Cc1ccc(F)cc1)C(c1cccs1)N1CCN(C)CC1 (stereo not given)	x	1.2	x	x	4	x
